Measurements published in ChEMBL document CHEMBL2086265, “Design of inhibitors of Helicobacter pylori glutamate racemase as selective antibacterial agents: incorporation of imidazoles onto a core pyrazolopyrimidinedione scaffold to improve bioavailabilty” (Bioorg Med Chem Lett, 2012).
Values after ≈ are worked out from the molar mass of the structure shown.

Assays:
Helicobacter pylori [1] = experiment: Ratio of MIC for wild type Helicobacter pylori 055 to MIC for AcrAB-TolC efflux pump-dificient Helicobacter pylori
Helicobacter pylori [2] = experiment: Antibacterial activity against AcrAB-TolC efflux pump-dificient Helicobacter pylori; format: functional
Helicobacter pylori [3] = experiment: Antibacterial activity against wild type Helicobacter pylori 055; format: functional
Glutamate racemase = molecular target: T1, Glutamate racemase (Helicobacter pylori J99, UniProt Q9ZLT0); experiment: Inhibition of Helicobacter pylori J99 glutamate racemase
T1 sequence (Q9ZLT0 whole entry): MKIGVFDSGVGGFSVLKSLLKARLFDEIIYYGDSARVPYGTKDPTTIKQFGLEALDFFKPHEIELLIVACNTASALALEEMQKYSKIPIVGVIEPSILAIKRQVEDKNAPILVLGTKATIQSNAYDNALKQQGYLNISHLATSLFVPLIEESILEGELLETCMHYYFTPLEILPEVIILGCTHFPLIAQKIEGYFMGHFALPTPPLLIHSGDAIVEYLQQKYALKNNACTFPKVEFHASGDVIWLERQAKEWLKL
Procedure, shortened: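 The racemase was expressed from the murI gene of H. pylori J99 chromosomal DNA. IC50 was taken as the mean of duplicate determinations, using a method cited from earlier work.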

[4] = Intrinsic clearance in mouse liver microsomes at 2 uM assessed per mg of protein; format: ADME, Microsome; settings: read-out: CLH
[5] = Intrinsic clearance in human liver microsomes at 2 uM assessed per mg of protein; format: ADME, Microsome; settings: read-out: CLH

| Structure (SMILES) | Ratio (Helicobacter pylori [1]) | MIC (Helicobacter pylori [2]) [µg/mL] | MIC (Helicobacter pylori [3]) [µg/mL] | IC50 (Glutamate racemase) [nM] | microsomal CLint at 2 µM [4] [µL/min/mg] | microsomal CLint at 2 µM [5] [µL/min/mg] |
| --- | --- | --- | --- | --- | --- | --- |
| Cn1cncc1-c1c2c(=O)n(CC3CC3)c(=O)n(CC3CC3)c2nn1Cc1ccnc2ccc(Cl)cc12 | <=2 | 0.9 (≈ 1.74 µM) | 2 (≈ 3.88 µM) | 69 | 44 | < 14 |
| Cn1cc(C#N)nc1-c1c2c(=O)n(CC3CC3)c(=O)n(CC3CC3)c2nn1Cc1ccnc2ccc(Cl)cc12 | <=2 | 2 (≈ 3.7 µM) | 2 (≈ 3.7 µM) | 150 | – | – |
| C=CCn1c(=O)c2c(-c3cc(C#N)cn3C)n(Cc3ccnc4ccc(Cl)cc34)nc2n(CC2CC2)c1=O | <=2 | 1 (≈ 1.9 µM) | 1.5 (≈ 2.85 µM) | 70 | 76 | 33 |
| CCn1c(=O)c2c(-c3cc(C#N)cn3C)n(Cc3ccnc4ccc(Cl)cc34)nc2n(CC2CC2)c1=O | <=2 | 0.6 (≈ 1.17 µM) | 0.75 (≈ 1.46 µM) | 70 | 17 | 25 |
| Cn1cc(C#N)cc1-c1c2c(=O)n(CC#CCn3cccn3)c(=O)n(CC3CC3)c2nn1Cc1ccnc2ccc(Cl)cc12 | – | 4 (≈ 6.62 µM) | 8 (≈ 13.2 µM) | 120 | > 100 | > 100 |
| Cc1cc(C#N)oc1-c1c2c(=O)n(C)c(=O)n(CC3CC3)c2nn1Cc1ccnc2ccc(Cl)cc12 | – | 0.25 (≈ 0.499 µM) | 1 (≈ 2 µM) | 60 | > 100 | 59 |
| Cn1cc(C#N)cc1-c1c2c(=O)n(CC#N)c(=O)n(CC3CC3)c2nn1Cc1ccnc2ccc(Cl)cc12 | – | 1 (≈ 1.9 µM) | 8 (≈ 15.2 µM) | 55 | 96 | < 14 |
| Cc1oc(C#N)cc1-c1c2c(=O)n(C)c(=O)n(CC3CC3)c2nn1Cc1ccnc2ccc(Cl)cc12 | <=2 | 2 (≈ 3.99 µM) | 2 (≈ 3.99 µM) | 220 | 63 | 38 |
| Cn1cc(C#N)cc1-c1c2c(=O)n(CC#CCO)c(=O)n(CC3CC3)c2nn1Cc1ccnc2ccc(Cl)cc12 | – | 16 (≈ 28.9 µM) | 32 (≈ 57.8 µM) | 57 | > 100 | > 100 |
| C#CCn1c(=O)c2c(-c3nc(C#N)cn3C)n(Cc3ccnc4ccc(Cl)cc34)nc2n(CC2CC2)c1=O | <=2 | 2 (≈ 3.81 µM) | 1 (≈ 1.9 µM) | 89 | 28 | < 14 |
| CC#CCn1c(=O)c2c(-c3cc(C#N)cn3C)n(Cc3ccnc4ccc(Cl)cc34)nc2n(CC2CC2)c1=O | <=2 | 2 (≈ 3.72 µM) | 2 (≈ 3.72 µM) | 74 | > 100 | 99 |
| C=CCn1c(=O)c2c(-c3cncn3C)n(Cc3ccnc4ccc(Cl)cc34)nc2n(CC2CC2)c1=O | <=2 | 0.8 (≈ 1.59 µM) | 1 (≈ 1.99 µM) | 56 | 49 | 25 |
| C#CC(C)n1c(=O)c2c(-c3cncn3C)n(Cc3ccnc4ccc(Cl)cc34)nc2n(CC2CC2)c1=O (stereo not drawn) | <=2 | 8 (≈ 15.6 µM) | 8 (≈ 15.6 µM) | 460 | 65 | 21 |
| CC(C)n1c(=O)c2c(-c3cc(C#N)cn3C)n(Cc3ccnc4ccc(Cl)cc34)nc2n(CC2CC2)c1=O | <=2 | 8 (≈ 15.2 µM) | 4 (≈ 7.58 µM) | 240 | > 100 | 26 |
| CC(C)n1c(=O)c2c(-c3cncn3C)n(Cc3ccnc4ccc(Cl)cc34)nc2n(CC2CC2)c1=O | <=2 | 16 (≈ 31.7 µM) | 16 (≈ 31.7 µM) | 220 | 51 | 53 |
| C#CC(C)n1c(=O)c2c(-c3cc(C#N)cn3C)n(Cc3ccnc4ccc(Cl)cc34)nc2n(CC2CC2)c1=O (stereo not drawn) | <=2 | 8 (≈ 14.9 µM) | 2 (≈ 3.72 µM) | 160 | > 100 | 91 |
| CCn1c(=O)c2c(-c3cncn3C)n(Cc3ccnc4ccc(Cl)cc34)nc2n(CC2CC2)c1=O | – | 1 (≈ 2.04 µM) | 4 (≈ 8.16 µM) | 72 | 15 | < 14 |
| Cn1cc(C#N)cc1-c1c2c(=O)n(CCn3ccnn3)c(=O)n(CC3CC3)c2nn1Cc1ccnc2ccc(Cl)cc12 | – | 16 (≈ 27.5 µM) | 16 (≈ 27.5 µM) | 670 | > 100 | > 100 |
| Cn1cncc1-c1c2c(=O)n(CC#CCO)c(=O)n(CC3CC3)c2nn1Cc1ccnc2ccc(Cl)cc12 | – | 16 (≈ 30.2 µM) | 64 (≈ 121 µM) | 54 | > 100 | > 100 |
| Cn1ncnc1-c1c2c(=O)n(C)c(=O)n(CC3CC3)c2nn1Cc1ccnc2ccc(Cl)cc12 | – | 4 (≈ 8.39 µM) | 8 (≈ 16.8 µM) | 810 | < 14 | 32 |
| C=CCn1c(=O)c2c(-c3nc(C#N)cn3C)n(Cc3ccnc4ccc(Cl)cc34)nc2n(CC2CC2)c1=O | <=2 | 4 (≈ 7.59 µM) | 2 (≈ 3.8 µM) | 250 | > 100 | > 100 |
| CC#CCn1c(=O)c2c(-c3cncn3C)n(Cc3ccnc4ccc(Cl)cc34)nc2n(CC2CC2)c1=O | – | 2 (≈ 3.89 µM) | 8 (≈ 15.6 µM) | 63 | 44 | 47 |
| Cn1cc(C#N)nc1-c1c2c(=O)n(C)c(=O)n(CC3CC3)c2nn1Cc1ccnc2ccc(Cl)cc12 | – | 2 (≈ 3.99 µM) | 4 (≈ 7.98 µM) | 87 | 87 | < 14 |
| Cn1cc(C#N)cc1-c1c2c(=O)n(CCO)c(=O)n(CC3CC3)c2nn1Cc1ccnc2ccc(Cl)cc12 | – | 16 (≈ 30.2 µM) | 64 (≈ 121 µM) | 88 | > 100 | > 100 |
| Cn1cc(C#N)cc1-c1c2c(=O)n(CC#CCN3CCOCC3)c(=O)n(CC3CC3)c2nn1Cc1ccnc2ccc(Cl)cc12 | – | 4 (≈ 6.42 µM) | 16 (≈ 25.7 µM) | 51 | > 100 | > 100 |
| Cn1cncc1-c1c2c(=O)n(CC#CCN3CCOCC3)c(=O)n(CC3CC3)c2nn1Cc1ccnc2ccc(Cl)cc12 | – | 16 (≈ 26.7 µM) | 64 (≈ 107 µM) | 170 | > 100 | > 100 |
| C#CCn1c(=O)c2c(-c3cc(C#N)cn3C)n(Cc3ccnc4ccc(Cl)cc34)nc2n(CC2CC2)c1=O | <=2 | 0.3 (≈ 0.573 µM) | 0.75 (≈ 1.43 µM) | 28 | 16 | < 14 |
| CCn1c(=O)c2c(-c3nc(C#N)cn3C)n(Cc3ccnc4ccc(Cl)cc34)nc2n(CC2CC2)c1=O | <=2 | 2 (≈ 3.88 µM) | 2 (≈ 3.88 µM) | 180 | < 14 | 51 |
| Cn1cc(C#N)cc1-c1c2c(=O)n(CCn3cccn3)c(=O)n(CC3CC3)c2nn1Cc1ccnc2ccc(Cl)cc12 | – | 32 (≈ 55.2 µM) | 32 (≈ 55.2 µM) | 470 | > 100 | > 100 |
